# Test results published in ChEMBL document CHEMBL5108071, “Potent and Specific Activators for Mitochondrial Sirtuins Sirt3 and Sirt5” (J Med Chem, 2022).
# Calls of active or inactive are those of the source. The calls are words filed in the database; no cut-off is given here.
# Biological target: NAD-dependent protein deacylase sirtuin-5, mitochondrial (Homo sapiens) (UniProt Q9NXA8)
# Experiment: Activation of human recombinant SIRT5 assessed as decrease in PDHA1-succinylation at 100 uM by Western blot analysis
# Settings: filed as activator
# Target sequence in this assay (Q9NXA8 whole entry, looked up, the tested form may be a part): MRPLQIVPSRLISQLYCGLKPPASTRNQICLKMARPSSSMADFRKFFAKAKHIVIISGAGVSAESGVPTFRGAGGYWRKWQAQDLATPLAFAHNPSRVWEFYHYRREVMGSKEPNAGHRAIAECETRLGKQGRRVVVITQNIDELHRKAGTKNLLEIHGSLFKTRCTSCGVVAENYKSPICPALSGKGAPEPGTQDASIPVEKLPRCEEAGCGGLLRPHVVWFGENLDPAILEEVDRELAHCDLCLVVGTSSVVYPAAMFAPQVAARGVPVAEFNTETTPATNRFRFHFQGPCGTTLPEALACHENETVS
row,Compound,Activity
1,CCOC(=O)C1=CN(C(=O)c2ccccc2)C=C(C(=O)OCC)C1c1cccc(Cl)c1,Active

# Biological target: T1, NAD-dependent protein deacetylase sirtuin-1 (Homo sapiens) (UniProt Q96EB6)
# T1 sequence (whole entry): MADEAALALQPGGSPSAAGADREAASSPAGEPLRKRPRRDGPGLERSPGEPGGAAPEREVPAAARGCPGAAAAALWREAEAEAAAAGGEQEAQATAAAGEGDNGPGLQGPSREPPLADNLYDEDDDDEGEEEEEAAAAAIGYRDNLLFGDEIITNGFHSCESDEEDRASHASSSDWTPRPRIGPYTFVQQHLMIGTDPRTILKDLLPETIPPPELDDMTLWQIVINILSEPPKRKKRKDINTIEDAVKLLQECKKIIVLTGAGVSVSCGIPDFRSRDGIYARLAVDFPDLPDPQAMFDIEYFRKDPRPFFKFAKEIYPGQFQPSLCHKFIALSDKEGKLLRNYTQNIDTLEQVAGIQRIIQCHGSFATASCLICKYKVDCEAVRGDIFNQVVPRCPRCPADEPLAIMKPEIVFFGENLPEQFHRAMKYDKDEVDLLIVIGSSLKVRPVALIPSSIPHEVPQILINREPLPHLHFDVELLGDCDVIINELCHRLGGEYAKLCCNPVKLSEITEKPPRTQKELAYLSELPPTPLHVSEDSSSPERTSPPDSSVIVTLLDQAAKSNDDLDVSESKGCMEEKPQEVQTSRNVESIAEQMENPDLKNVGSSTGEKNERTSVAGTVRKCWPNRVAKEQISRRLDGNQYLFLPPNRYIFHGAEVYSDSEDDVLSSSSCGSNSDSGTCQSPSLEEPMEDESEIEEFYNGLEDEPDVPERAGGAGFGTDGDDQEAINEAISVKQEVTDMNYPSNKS
# Experiment: Activation of N-terminal his-tagged human SIRT1 expressed in Escherichia coli assessed as fold activation at 100 uM using p53-acK381 as substrate in presence of NAD+
# Settings: filed as activator
# Summary of the method: (§1)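 Coupled enzymatic deacylation assay (nicotinamidase/GDH-coupled, continuous): 1.5 μM recombinant Sirtuin (expressed in E. coli, Ni-NTA purified, tag removed, size-exclusion purified) with 50 μM substrate peptide and 100 μM NAD+, without or with 10 μM or 100 μM 1,4-DHP, 5% final DMSO. Activity expressed relative to no-compound control.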
row,Compound,fold change (FC)
1,CCOC(=O)C1=CN(C(=O)c2cc(OC)c(OC)c(OC)c2)C=C(C(=O)OCC)C1c1ccc(CN2CCN(C)CC2)cc1,2.5
2,CCOC(=O)C1=CN(C(=O)c2cc(OC)c(OC)c(OC)c2)C=C(C(=O)OCC)C1c1ccsc1,2.5
3,CCOC(=O)C1=CN(C(=O)c2cc(OC)c(OC)c(OC)c2)C=C(C(=O)OCC)C1c1ccoc1,2.5
4,CCOC(=O)C1=CN(C(=O)c2cc(OC)c(OC)c(OC)c2)C=C(C(=O)OCC)C1c1ccco1,2.5

# Biological target: T2, NAD-dependent protein deacetylase sirtuin-2 (Homo sapiens) (UniProt Q8IXJ6)
# T2 sequence (whole entry): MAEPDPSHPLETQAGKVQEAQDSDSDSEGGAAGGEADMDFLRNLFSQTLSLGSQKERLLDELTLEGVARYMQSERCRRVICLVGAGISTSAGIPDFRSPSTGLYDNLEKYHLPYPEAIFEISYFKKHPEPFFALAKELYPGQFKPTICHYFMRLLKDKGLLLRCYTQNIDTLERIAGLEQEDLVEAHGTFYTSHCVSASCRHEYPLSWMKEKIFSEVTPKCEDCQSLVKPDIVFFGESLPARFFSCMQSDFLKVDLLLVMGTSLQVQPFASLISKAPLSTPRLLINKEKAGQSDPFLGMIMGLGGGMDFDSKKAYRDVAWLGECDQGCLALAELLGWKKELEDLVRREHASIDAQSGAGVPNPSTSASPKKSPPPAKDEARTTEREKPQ
# Experiment: Inhibition of N-terminal SUMO-tagged human SIRT2 (43 to 356 residues) expressed in Escherichia coli at 100 uM using acetylated alpha tubulin-K25 as substrate in presence of NAD+ relative to control
# Settings: not given
# Summary of the method: as §1
row,Compound,inhibition [%]
1,CCOC(=O)C1=CN(Cc2ccccc2)C=C(C(=O)OCC)C1c1cncs1,75

# Biological target: T2, NAD-dependent protein deacetylase sirtuin-2 (Homo sapiens)
# Experiment: Activation of N-terminal SUMO-tagged human SIRT2 (43 to 356 residues) expressed in Escherichia coli assessed as deacetylation of substrate at 100 uM using acetylated alpha tubulin-K2 as substrate in presence of NAD+
# Settings: filed as activator
# Summary of the method: as §1
row,Compound,Activity
1,CCOC(=O)C1=CN(C(=O)c2cc(OC)c(OC)c(OC)c2)C=C(C(=O)OCC)C1c1ccoc1,Active
2,CCOC(=O)C1=CN(C(=O)c2cc(OC)c(OC)c(OC)c2)C=C(C(=O)OCC)C1c1ccco1,Active

# Biological target: NAD-dependent protein deacylase sirtuin-5, mitochondrial (Homo sapiens) (UniProt Q9NXA8)
# Experiment: Activation of N-terminal his-tagged human SIRT5 (34 to 302 residues) expressed in Escherichia coli assessed as fold activation at 10 uM using CPS1-succ537 as substrate in presence of NAD+
# Settings: filed as activator
# Summary of the method: as §1
# Target sequence in this assay (Q9NXA8 37-310 limits assumed): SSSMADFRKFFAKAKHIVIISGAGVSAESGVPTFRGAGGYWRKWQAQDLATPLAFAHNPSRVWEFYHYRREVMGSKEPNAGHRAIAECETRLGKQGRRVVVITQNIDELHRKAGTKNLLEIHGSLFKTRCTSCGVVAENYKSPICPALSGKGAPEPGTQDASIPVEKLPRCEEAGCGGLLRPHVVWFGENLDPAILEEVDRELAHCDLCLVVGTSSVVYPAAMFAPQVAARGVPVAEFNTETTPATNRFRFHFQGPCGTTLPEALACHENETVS
row,Compound,fold change (FC)
1,CCOC(=O)C1=CN(C(=O)c2ccccc2)C=C(C(=O)OCC)C1c1cccc(Cl)c1,1.2
2,CCOC(=O)C1=CN(C(=O)c2cnc3ccccc3n2)C=C(C(=O)OCC)C1c1ccccc1,1.2
3,CCOC(=O)C1=CN(C(=O)c2ccccc2)C=C(C(=O)OCC)C1c1cccc(OC)c1,1.2
4,CCOC(=O)C1=CN(C(=O)c2cnccn2)C=C(C(=O)OCC)C1c1ccccc1,1.2
5,CCOC(=O)C1=CN(Cc2ccccc2)C=C(C(=O)OCC)C1c1ccc2ccccc2c1,1.2
6,CCOC(=O)C1=CN(C(=O)c2ccccc2)C=C(C(=O)OCC)C1c1ccc(Cl)cc1,1.2
7,CCOC(=O)C1=CN(C(=O)c2ccccc2)C=C(C(=O)OCC)C1c1ccc(OC)cc1,1.2

# Biological target: T3, NAD-dependent protein deacetylase sirtuin-3, mitochondrial (Homo sapiens) (UniProt Q9NTG7)
# T3 sequence (whole entry): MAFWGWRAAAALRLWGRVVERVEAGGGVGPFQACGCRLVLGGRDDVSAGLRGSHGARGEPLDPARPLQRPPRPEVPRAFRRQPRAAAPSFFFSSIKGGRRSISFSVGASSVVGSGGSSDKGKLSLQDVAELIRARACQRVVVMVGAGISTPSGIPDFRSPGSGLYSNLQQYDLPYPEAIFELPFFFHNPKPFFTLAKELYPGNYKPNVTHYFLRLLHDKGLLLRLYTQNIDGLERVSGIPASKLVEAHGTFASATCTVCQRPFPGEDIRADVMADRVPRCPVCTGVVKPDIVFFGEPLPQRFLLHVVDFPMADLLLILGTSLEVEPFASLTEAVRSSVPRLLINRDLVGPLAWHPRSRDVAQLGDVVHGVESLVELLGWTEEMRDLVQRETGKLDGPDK
# Experiment: Activation of N-terminal his-tagged human SIRT3 (114 to 380 residues) expressed in Escherichia coli assessed as fold activation at 100 uM using ACS2-acK642 as substrate in presence of NAD+
# Settings: filed as activator
# Summary of the method: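 Coupled continuous enzymatic assay (nicotinamidase/GDH-linked): 1.5 µM purified Sirt3 with 50 µM ACS2-acK642 peptide and 100 µM NAD+, compound at 10 µM, 100 µM or titrated, 5% DMSO final; fold deacetylation versus no-compound control.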
row,Compound,fold change (FC)
1,CCOC(=O)C1=CN(Cc2ccccc2)C=C(C(=O)OCC)C1c1ccccc1,2

# Biological target: T1, NAD-dependent protein deacetylase sirtuin-1 (Homo sapiens)
# Experiment: Activation of N-terminal his-tagged human SIRT1 expressed in Escherichia coli at 10 to 100 uM using p53-acK381 as substrate in presence of NAD+
# Settings: filed as activator, dose 10-100 µM
# Summary of the method: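 Compound titration in the nicotinamidase/GDH-coupled deacylation assay. 1.5 μM recombinant Sirt1 (E. coli-expressed, Ni-NTA purified, tag removed, size-exclusion purified) was used with 50 μM p53-acK381 peptide and 100 μM NAD+. 1,4-DHP was added at the indicated concentrations in 5% final DMSO.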
row,Compound,Activity
1,CCOC(=O)C1=CN(C(=O)c2cc(OC)c(OC)c(OC)c2)C=C(C(=O)OCC)C1c1cccc(C)c1,Active
2,CCOC(=O)C1=CN(Cc2cc(OC)c(OC)c(OC)c2)C=C(C(=O)OCC)C1c1ccccc1,Active
3,CCOC(=O)C1=CN(C(=O)c2cc(OC)c(OC)c(OC)c2)C=C(C(=O)OCC)C1c1cccc(Cl)c1,Active
4,CCOC(=O)C1=CN(Cc2cc(OC)c(OC)c(OC)c2)C=C(C(=O)OCC)C1c1cnc2ccccc2c1,Active
5,CCOC(=O)C1=CN(C(=O)c2cc(OC)c(OC)c(OC)c2)C=C(C(=O)OCC)C1c1cccc(F)c1,Active
6,CCOC(=O)C1=CN(C(=O)c2ccccc2)C=C(C(=O)OCC)C1c1ccoc1,Active

# Biological target: NAD-dependent protein deacylase sirtuin-5, mitochondrial (Homo sapiens) (UniProt Q9NXA8)
# Experiment: Activation of SIRT5 in human CAPAN-1 cells assessed as decrease in GOT1 acetylation at 20 uM incubated for 24 hrs by Western blot analysis
# Settings: filed as activator
# Target sequence in this assay (Q9NXA8 whole entry, looked up, the tested form may be a part): as the sequence (Q9NXA8 whole entry, looked up, the tested form may be a part) above
row,Compound,Activity
1,CCOC(=O)C1=CN(C(=O)c2ccccc2)C=C(C(=O)OCC)C1c1cccc(Cl)c1,Active

# Biological target: NAD-dependent protein deacylase sirtuin-5, mitochondrial (Homo sapiens) (UniProt Q9NXA8)
# Experiment: Activation of N-terminal his-tagged human SIRT5 (34 to 302 residues) expressed in Escherichia coli assessed as fold activation at 100 uM using CPS1-succ537 as substrate in presence of NAD+
# Settings: filed as activator
# Summary of the method: as §1
# Target sequence in this assay (Q9NXA8 37-310 limits assumed): as the sequence (Q9NXA8 37-310 limits assumed) above
row,Compound,fold change (FC)
1,CCOC(=O)C1=CN(C(=O)c2ccccc2)C=C(C(=O)OCC)C1c1ccc(C)cc1,2
2,CCOC(=O)C1=CN(Cc2ccccc2)C=C(C(=O)OCC)C1c1cc2ccccc2s1,2
3,CCOC(=O)C1=CN(C(=O)c2ccccc2)C=C(C(=O)OCC)C1c1cccc(Cl)c1,2
4,CCOC(=O)C1=CN(C(=O)c2cnc3ccccc3n2)C=C(C(=O)OCC)C1c1ccccc1,2
5,CCOC(=O)C1=CN(C(=O)c2ccccc2)C=C(C(=O)OCC)C1c1cccc(OC)c1,2
6,CCOC(=O)C1=CN(C(=O)c2ccccc2)C=C(C(=O)OCC)C1c1ccccc1OC,2
7,CCOC(=O)C1=CN(C(=O)c2cnccn2)C=C(C(=O)OCC)C1c1ccccc1,2
8,CCOC(=O)C1=CN(Cc2ccccc2)C=C(C(=O)OCC)C1c1ccc(-c2ccccc2)cc1,2
9,CCOC(=O)C1=CN(Cc2ccccc2)C=C(C(=O)OCC)C1c1ccc2ccccc2c1,2
10,CCOC(=O)C1=CN(Cc2ccccc2)C=C(C(=O)OCC)C1c1cccc2ccccc12,2
11,CCOC(=O)C1=CN(C(=O)c2cccc3ccccc23)C=C(C(=O)OCC)C1c1ccccc1,2
12,CCOC(=O)C1=CN(C(=O)c2ccccc2)C=C(C(=O)OCC)C1c1ccccc1Cl,2
13,CCOC(=O)C1=CN(C(=O)c2ccccc2)C=C(C(=O)OCC)C1c1ccc(Cl)cc1,2

# Biological target: T3, NAD-dependent protein deacetylase sirtuin-3, mitochondrial (Homo sapiens)
# Experiment: Inhibition of N-terminal his-tagged human SIRT3 (114 to 380 residues) expressed in Escherichia coli at 100 uM using ACS2-acK642 as substrate in presence of NAD+ relative to control
# Settings: not given
# Summary of the method: as §1
row,Compound,inhibition [%]
1,CCOC(=O)C1=CN(Cc2ccccc2)C=C(C(=O)OCC)C1c1cncs1,60

# Biological target: T1, NAD-dependent protein deacetylase sirtuin-1 (Homo sapiens)
# Experiment: Activation of N-terminal his-tagged human SIRT1 expressed in Escherichia coli assessed as fold activation at 10 to 100 uM using p53-acK381 as substrate in presence of NAD+
# Settings: filed as activator, dose 10-100 µM
# Summary of the method: as §1
row,Compound,fold change (FC)
1,CCOC(=O)C1=CN(C(=O)c2cnc3ccccc3n2)C=C(C(=O)OCC)C1c1ccccc1,1.5
2,CCOC(=O)C1=CN(Cc2ccccc2)C=C(C(=O)OCC)C1c1ccccc1,1.5
3,CCOC(=O)C1=CN(Cc2ccccc2)C=C(C(=O)OCC)C1c1ccsc1,1.5
4,CCOC(=O)C1=CN(Cc2ccccc2)C=C(C(=O)OCC)C1c1ccco1,1.5
5,CCOC(=O)C1=CN(C(=O)c2ccc3ccccc3c2)C=C(C(=O)OCC)C1c1ccccc1,1.5
6,CCOC(=O)C1=CN(C(=O)c2ccccc2)C=C(C(=O)OCC)C1c1ccc(OC)cc1,1.5

# Biological target: NAD-dependent protein deacylase sirtuin-5, mitochondrial (Homo sapiens) (UniProt Q9NXA8)
# Experiment: Activation of SIRT5 in human S2-013 cells assessed as decrease in GOT1 acetylation at 20 uM incubated for 24 hrs by Western blot analysis
# Settings: filed as activator
# Target sequence in this assay (Q9NXA8 whole entry, looked up, the tested form may be a part): as the sequence (Q9NXA8 whole entry, looked up, the tested form may be a part) above
row,Compound,Activity
1,CCOC(=O)C1=CN(C(=O)c2ccccc2)C=C(C(=O)OCC)C1c1cccc(Cl)c1,Active

# Biological target: NAD-dependent protein deacylase sirtuin-5, mitochondrial (Homo sapiens) (UniProt Q9NXA8)
# Experiment: Activation of N-terminal his-tagged human SIRT5 (34 to 302 residues) expressed in Escherichia coli assessed as fold activation at 10 to 100 uM using CPS1-succ537 as substrate in presence of NAD+
# Settings: filed as activator, dose 10-100 µM
# Summary of the method: as §1
# Target sequence in this assay (Q9NXA8 37-310 limits assumed): as the sequence (Q9NXA8 37-310 limits assumed) above
row,Compound,fold change (FC)
1,CCOC(=O)C1=CN(C(=O)c2cc(OC)c(OC)c(OC)c2)C=C(C(=O)OCC)C1c1ccc(CN2CCN(C)CC2)cc1,2
2,CCOC(=O)C1=CN(C(=O)c2cc(OC)c(OC)c(OC)c2)C=C(C(=O)OCC)C1c1ccoc1,2
3,CCOC(=O)C1=CN(C(=O)c2ccccc2)C=C(C(=O)OCC)C1c1ccco1,2
4,CCOC(=O)C1=CN(C(=O)c2cc(OC)c(OC)c(OC)c2)C=C(C(=O)OCC)C1c1ccco1,2
5,CCOC(=O)C1=CN(C(=O)c2ccccc2)C=C(C(=O)OCC)C1c1ccoc1,3
